Measurements: publication PMC6482435 (Biochemistry, 2019)

Columns and labels:
Assay in all cases: Yeast-based OR sensor, GFP dose-response
Format in all cases: cell-based
OR2A7 = target: T1, OR2A7 (Homo sapiens, UniProt Q96R45); details: for OR-dependent activation, conclusion in words: OR2A7 vs no OR control; for EC50: GFP expression, 4 h, 0-1000 μM chemical, 1% DMSO
T1 sequence (Q96R45 1-310): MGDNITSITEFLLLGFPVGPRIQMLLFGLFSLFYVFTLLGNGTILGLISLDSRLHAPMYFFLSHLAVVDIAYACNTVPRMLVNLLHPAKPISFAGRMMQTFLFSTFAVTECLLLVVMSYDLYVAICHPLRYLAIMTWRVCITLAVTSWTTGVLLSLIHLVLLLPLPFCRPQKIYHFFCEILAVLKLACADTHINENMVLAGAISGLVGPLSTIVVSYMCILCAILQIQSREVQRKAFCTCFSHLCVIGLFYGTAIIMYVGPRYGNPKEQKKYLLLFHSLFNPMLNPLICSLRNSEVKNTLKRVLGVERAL
Summary of the method: (§1)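 Yeast-codon-optimized human OR in S. cerevisiae PPY140 (Δfar1 Δste2 Δsst2) with PFIG1-eGFP reporter. Cells pre-grown 18 h at 15 °C in SD(HL–), exposed to test compound 0–1000 μM final, 1% DMSO, 4 h at 30 °C. Flow-cytometric geometric mean GFP, 10000 cells; triplicate; two-tailed t test vs DMSO; empty-vector strain run same day; EC50 from dose-response fit.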

OR2T4 = target: T2, OR2T4 (Homo sapiens, UniProt Q8NH00); details: for OR-dependent activation, conclusion in words: OR2T4 vs no OR control; for increase in the signal after activation: OR2T4, dose-response curve, compared to DMSO control; for EC50: GFP expression, 4 h, 0-1000 μM chemical, 1% DMSO; for increase in percent GFP expression compared to the no receptor control: OR2T4 vs empty-vector control strain
T2 sequence (Q8NH00 1-348): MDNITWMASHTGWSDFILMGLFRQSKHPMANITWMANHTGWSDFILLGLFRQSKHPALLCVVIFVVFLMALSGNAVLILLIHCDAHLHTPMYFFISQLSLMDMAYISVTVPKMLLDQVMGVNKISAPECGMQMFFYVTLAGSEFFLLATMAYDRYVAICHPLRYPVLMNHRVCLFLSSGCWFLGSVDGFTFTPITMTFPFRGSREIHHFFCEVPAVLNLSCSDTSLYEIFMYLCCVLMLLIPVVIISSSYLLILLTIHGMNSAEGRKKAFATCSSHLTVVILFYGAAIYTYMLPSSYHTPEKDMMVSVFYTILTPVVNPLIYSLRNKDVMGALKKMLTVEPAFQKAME
Summary of the method: as §1

OR51B5 = target: T3, OR51B5 (Homo sapiens, UniProt Q9H339); details: for increase in the signal after activation: OR51B5, dose-response curve, compared to DMSO control
T3 sequence (Q9H339 1-312): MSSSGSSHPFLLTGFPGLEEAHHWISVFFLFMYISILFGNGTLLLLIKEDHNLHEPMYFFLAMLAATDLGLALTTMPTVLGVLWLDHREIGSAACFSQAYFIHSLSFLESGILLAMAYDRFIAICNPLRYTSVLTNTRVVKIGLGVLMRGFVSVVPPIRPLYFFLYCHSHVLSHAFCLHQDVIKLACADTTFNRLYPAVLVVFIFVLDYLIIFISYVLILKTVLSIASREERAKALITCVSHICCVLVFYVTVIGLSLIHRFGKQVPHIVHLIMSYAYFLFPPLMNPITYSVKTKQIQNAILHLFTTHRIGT
Summary of the method: as §1

OR2L13 = target: T4, OR2L13 (Homo sapiens, UniProt Q8N349); details: OR2L13, dose-response curve, compared to DMSO control
T4 sequence (Q8N349 1-312): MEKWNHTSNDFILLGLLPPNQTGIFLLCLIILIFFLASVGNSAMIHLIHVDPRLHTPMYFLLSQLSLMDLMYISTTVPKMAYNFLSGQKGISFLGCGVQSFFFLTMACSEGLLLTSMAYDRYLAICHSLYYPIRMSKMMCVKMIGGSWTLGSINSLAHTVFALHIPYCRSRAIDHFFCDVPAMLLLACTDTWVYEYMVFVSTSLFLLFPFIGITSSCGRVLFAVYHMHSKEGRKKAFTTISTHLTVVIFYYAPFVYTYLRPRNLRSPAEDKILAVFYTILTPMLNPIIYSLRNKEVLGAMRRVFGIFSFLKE
Summary of the method: as §1

OR2W3 = target: T5, OR2W3 (Homo sapiens, UniProt Q7Z3T1)
T5 sequence (Q7Z3T1 1-314): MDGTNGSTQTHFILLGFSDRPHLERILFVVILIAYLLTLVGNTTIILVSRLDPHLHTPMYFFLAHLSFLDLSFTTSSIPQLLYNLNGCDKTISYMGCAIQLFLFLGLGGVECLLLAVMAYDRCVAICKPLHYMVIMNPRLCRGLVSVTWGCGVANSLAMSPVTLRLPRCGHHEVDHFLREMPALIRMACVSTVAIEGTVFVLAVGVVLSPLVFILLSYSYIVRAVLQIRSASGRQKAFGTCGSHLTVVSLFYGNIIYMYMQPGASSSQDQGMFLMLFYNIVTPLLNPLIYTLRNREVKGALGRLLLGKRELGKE
Summary of the method: as §1

OR2A42 = target: T6, OR2A42 (Homo sapiens, UniProt Q8NGT9)
T6 sequence (Q8NGT9 1-310): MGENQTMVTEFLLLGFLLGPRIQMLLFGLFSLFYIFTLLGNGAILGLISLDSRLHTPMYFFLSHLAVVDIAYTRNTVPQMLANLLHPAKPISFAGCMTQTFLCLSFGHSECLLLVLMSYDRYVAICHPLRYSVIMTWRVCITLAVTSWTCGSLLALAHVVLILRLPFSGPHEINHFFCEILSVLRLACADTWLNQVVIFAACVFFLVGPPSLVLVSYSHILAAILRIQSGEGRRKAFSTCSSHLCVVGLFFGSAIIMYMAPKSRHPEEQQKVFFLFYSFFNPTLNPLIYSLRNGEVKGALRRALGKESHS
Summary of the method: as §1

OR10S1 = target: T7, OR10S1 (Homo sapiens, UniProt Q8NGN2)
T7 sequence (Q8NGN2 1-331): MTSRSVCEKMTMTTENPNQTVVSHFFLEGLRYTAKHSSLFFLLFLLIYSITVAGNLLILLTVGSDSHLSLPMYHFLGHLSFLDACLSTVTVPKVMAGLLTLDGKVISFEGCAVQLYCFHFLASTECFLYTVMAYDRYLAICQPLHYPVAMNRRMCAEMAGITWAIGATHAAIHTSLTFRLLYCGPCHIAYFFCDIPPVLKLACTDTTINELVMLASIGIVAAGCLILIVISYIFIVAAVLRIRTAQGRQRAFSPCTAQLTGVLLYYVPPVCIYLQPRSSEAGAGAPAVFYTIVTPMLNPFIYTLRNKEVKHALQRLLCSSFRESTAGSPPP
Summary of the method: as §1

CC(C)(C)c1ccccc1 [TBB, tert-butylbenzene]
OR-dependent activation, conclusion in words (OR2A7): not OR dependent | OR-dependent activation, conclusion in words (OR2T4): not OR dependent

CCCCCCCCCCCC(=O)O [dodecanoic, lauric acid]
increase in the signal after activation (OR51B5): > 2 fold

CCCCCCCCCCCCO [dodecanol, 1-dodecanol]
increase in the signal after activation (OR2L13): > 2 fold

CC(C)=CCC/C(C)=C/CC/C(C)=C/CO [farnesol]
EC50 (OR51B5; EC50, OR51B5 yeast sensor, GFP expression, 4 h, 0-1000 μM chemical, 1% DMSO): 181 µM | increase in the signal after activation (OR51B5): > 2 fold | OR-dependent activation, conclusion in words (OR51B5; OR51B5, on/off behavior of the response): nonspecifically activates GFP expression | increase in percent GFP expression compared to the no receptor control (OR51B5; OR51B5 vs empty-vector control strain): 3 fold | EC50 (fit to dose-response curve) (OR2W3; OR2W3 yeast sensor, GFP expression, Figure S6): do not fit a dose–response curve | EC50 (OR2A7; OR2A7 yeast sensor): do not fit a dose–response curve | increase in the signal after activation (OR2T4): > 2 fold | OR-dependent activation, conclusion in words (OR2T4): not a ligand | EC50 (OR2T4; OR2T4 yeast sensor): could not be fitted | increase in the signal after activation (OR2A42; OR2A42, dose-response curve, compared to DMSO control): 2 fold | OR-dependent activation, conclusion in words (OR2A42; OR2A42 vs no OR control): not a ligand | EC50 (fit to dose-response equation) (OR2A42; OR2A42 yeast sensor, GFP expression): could not be fitted

CC(C)=CCC/C(C)=C\CO [nerol]
signal after activation (in words) (OR2W3; OR2W3, dose-response curve, Figure S1): did not result in a significant increase in the signal after activation

CCCCCCCCC=O [nonanal]
increase in the signal after activation (OR10S1; OR10S1, dose-response curve, compared to DMSO control): > 2 fold | OR-dependent activation, conclusion in words (OR10S1; OR10S1 vs no OR control): the no OR control shows a similar increase in GFP expression

CCCCCCCCCCC=O [undecanal]
increase in the signal after activation (OR2L13): > 2 fold | increase in the signal after activation (OR2T4): > 2 fold | increase in percent GFP expression compared to the no receptor control (OR2T4): 2.3 fold | OR-dependent activation, conclusion in words (OR2T4): confirmed ligand

CC1=CCC2CC1C2(C)C (stereo not drawn) [α-pinene, alpha-pinene]
EC50 (OR2A7; EC50, OR2A7 yeast sensor): 412 µM | increase in the signal after activation (OR2A7; OR2A7, dose-response curve, compared to DMSO control): > 2 fold | increase in percent GFP expression compared to the no receptor control (OR2A7; OR2A7 vs empty-vector control strain): 2.3 fold | OR-dependent activation, conclusion in words (OR2A7): confirmed ligand | EC50 (OR2T4; EC50, OR2T4 yeast sensor): 659 µM | increase in the signal after activation (OR2T4): > 2 fold | maximal level of GFP expression of OR2T4, higher than that of OR2A7 (OR2T4; OR2T4 relative to OR2A7): 63% | increase in percent GFP expression compared to the no receptor control (OR2T4): 3 fold | OR-dependent activation, conclusion in words (OR2T4): confirmed ligand

C=C1CCC2CC1C2(C)C (stereo not drawn) [β-pinene, beta-pinene]
weaker response than with α-pinene (OR2A7; OR2A7, response relative to α-pinene): 18%
